Screening data from PubChem BioAssay.
The list is not random: actives were taken first. Their share in the collection is about 3.8%.
RAM network inh – blocks the yeast RAM network; 190,000 compounds, 1.8% hits; S. cerevisiae dse1pr::URA3 reporter, 5-FOA growth OD615, 2 d; analog-sensitive cbk1-as2 kinase mutant strain; inhibition, % at 50 µM; AID 868;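 active means inhibition above a set limit, 3 SD over mean compound inhibition, cut at about 8.4% in these data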;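 further: inhibition rescues growth on 5-FOA so higher OD means more RAM inhibition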
Yeast growth inh – yeast BB579 growth reduction in restrictive medium; AID 804; S. cerevisiae BB579 growth, OD615, 48 h; 140,000 compounds, 0.51% hits; inhibition, % at 10 µM;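 active means inhibition above a set limit, 3 SD over the mean compound inhibition, cut at about 44% in these data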
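System: Saccharomyces cerevisiae DeaD strain BB579, replicative lifespan model yeast | Buffer or medium: Restrictive glucose-based CSMM-D medium | Times: 4 h preincubation and 48 h exposure at 30 °C | Detection: OD615 turbidity measurement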
Measles CPE – protection of cells from measles virus; Measles virus-infected cells, CPE protection, absorbance; protection (pct of control), % at 4 µM; 140,000 compounds, 1.5% hits; in the data active means protection mostly above about 24%, no sharp cut-off; inactive means mostly below about 26%
Yeast lifespan up – yeast lifespan extension. inhibition of the nicotinamide effect, % at 10 µM. AID 775. 130,000 compounds, 0.68% hits. S. cerevisiae growth with nicotinamide, OD615; deaD strain in restrictive glucose medium;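 active means inhibition above a set limit, placed 3 SD over the median of all compounds, cut at about 26% in these data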
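assay system = DeaD-strain S. cerevisiae | measured by = absorbance at 615 nm | probe or stimulus = nicotinamide 1.5 mM | buffer or medium = CSMM-D glucose medium, restrictive | times = 48 h at 30 °C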
Numbers stand for hits; . = inactive; / = not tested or not shown.

SMILES | RAM network inh | Yeast growth inh | Measles CPE | Yeast lifespan up
COc1ccc(-c2nc(C#N)c(N3CCc4ccccc4C3)o2)cc1OC | . | . | . | .
CCOCN(C(=O)Cn1c(CO)nc2ccccc21)c1c(C)cccc1CC | . | . | 35 | .
CC(C)NS(=O)(=O)c1ccc(OCC(=O)Nc2ccc(F)cc2F)cc1 | . | . | . | 48.7
O=C1CC(c2ccc(F)cc2)CC(O)=C1C=NCCN1CCNCC1 (stereo not drawn) | . | . | . | /
CCOC(=O)COc1c(Br)cc(/C=C2\SC(=O)N(CC(=O)N3CCCC3)C2=O)cc1OC | 11 | . | . | .
Cc1ccc(NC(=O)CSc2nn(-c3ccc(Cl)cc3)c(=S)s2)cc1S(=O)(=O)N(C)C | 11 | . | . | .
Cc1cccc(Cn2cc(/C=C/[N+](=O)[O-])c3ccccc32)c1 | 11 | . | . | .
Cc1[nH]nc(SCC(=O)NC2CCCCC2)c1[N+](=O)[O-] | . | / | / | /
COc1ccc(OC)c(Nc2nc(C3CC3)nc3c2nnn3Cc2ccccc2)c1 | . | . | 66 | .
CC(C)Cn1c(-c2cccs2)nc2nc3ccccc3nc21 | . | . | . | .
C=CCSC1=N/C(=C\c2sccc2C)C(=O)S1 | 9.4 | . | . | .
FC(F)Oc1ccc(NC(=S)N2CCc3ccccc32)cc1 | . | / | / | /
Cc1nc2ccc(NC(=O)c3ccc([N+](=O)[O-])cc3)cc2s1 | . | . | . | .
CC(=O)NC(Cc1ccc(O)cc1)C(=O)NN (stereo not drawn) | . | / | / | /
Cc1cc(C)nc(NS(=O)(=O)c2ccc(NC(=O)CN3C(=O)S/C(=C\c4ccccc4)C3=O)cc2)n1 | 9.9 | . | . | .
CCOC(=O)c1sc(NC(=O)CSc2nnc(Cc3ccccc3)o2)c(C(=O)OCC)c1C | 8.9 | . | . | .
CCOC(=O)C1=C(C)N=c2s/c(=C/c3ccco3)c(=O)n2C1c1cccc(OC)c1 (stereo not drawn) | 9.5 | . | . | .
NC(=O)COC(=O)c1ccccc1Nc1ccc(SC(F)F)cc1 | . | . | . | .
Cc1ccc(C)c(Cc2c(C)nc3c(C(=O)N4CCOCC4)cnn3c2C)c1 | . | . | 39.8 | .
O=C(CSc1nc2ccccc2s1)N/N=C/c1ccc(C(=O)O)cc1 | 10 | / | / | /
NC(=O)C1CCN(C(=O)CCSc2ccc(Cl)cc2)CC1 | . | / | / | /
O=C(CON=C1c2ccccc2-c2ccccc21)NC12CC3CC(CC(C3)C1)C2 | . | . | . | .
COCCn1c(SCC(=O)N2CCc3ccccc3C2)nc2ccccc2c1=O | . | . | 32 | .
c1ccc(SSc2ccccc2)cc1 | . | . | . | 28
O=C1CC(N2CCN(c3ccccc3)CC2)C(=O)N1CCc1ccccc1 (stereo not drawn) | . | . | 39.6 | .
SMILES | RAM network inh | Yeast growth inh | Measles CPE | Yeast lifespan up
CCOC(=O)c1[nH]cnc1C(=O)Nc1ccccc1OC | . | / | / | /
Cc1cc2c(cc(C(=O)O)n2C)s1 | . | 56.5 | . | .
COc1ccc(N2CC(C(=O)Nc3ccccc3C(=O)NCc3ccco3)CC2=O)cc1 (stereo not drawn) | . | . | 35 | .
O=C(CCc1ccc(Oc2cc([N+](=O)[O-])cc([N+](=O)[O-])c2)cc1)N1CCCCCC1 | . | . | . | .
COc1ccc(NC(=O)c2cc(S(=O)(=O)NCC3COc4ccccc4O3)ccc2F)cc1 (stereo not drawn) | . | . | . | .
NS(=O)(=O)c1ccc(N/N=C/c2ccccc2C(=O)O)c([N+](=O)[O-])c1 | . | / | / | /
N#Cc1c(Nc2ccc(F)cc2)sc(C(=O)c2ccccc2)c1N | . | . | . | .
O=C(COc1ccccc1C(=O)O)Nc1ccc(SC(F)F)cc1 | . | / | / | /
COc1ccc(-c2nc(CCNS(=O)(=O)c3ccc4c(c3)OCCO4)cs2)cc1 | . | . | . | .
Cc1cc(C)nc(SCc2nnc(SCC(=O)Nc3nccs3)n2Cc2ccco2)n1 | . | . | 41 | .
CCCn1c(C)cc(/C=C(\C#N)C(=O)OCC(=O)Nc2cccc(OC)c2)c1C | 8.9 | . | . | .
O=C(Cn1c(=O)oc2ccccc21)NCCc1ccccc1Cl | . | / | / | /
Cc1[nH]oc(=O)c1N=Nc1c(Cl)cccc1Cl | . | . | . | 37
CC1CCC2C(=O)N(c3ccc(S(=O)(=O)c4ccccc4)cc3)C(=O)C2C1 (stereo not drawn) | . | . | . | .
Cc1c(Cl)cccc1NC(CC(=O)c1ccccc1)C(=O)OCC(=O)c1cccs1 (stereo not drawn) | . | . | . | .
CC1CCN(S(=O)(=O)c2ccc(C(=O)Nc3ccccc3-c3nc4ccccc4[nH]3)cc2)CC1 | . | . | . | .
O=C(COC(=O)c1cccc2ccccc12)NCCCc1ccccc1 | 11 | . | . | .
Oc1c(C(Nc2ccccn2)c2cccnc2)cc(Cl)c2cccnc12 (stereo not drawn) | . | . | . | 28
COc1ccccc1C1N(c2ccc(Cl)cc2)C(=O)C2CCCN21 (stereo not drawn) | . | . | . | .
CCNc1nnc(-c2ccc(C)cc2)o1 | . | . | 39 | .
CC1(C)CC(=O)C2=C(C1)NC(SCC(=O)Nc1ccccc1)=C(C#N)C2c1ccco1 (stereo not drawn) | . | . | 38 | .
O=S(=O)(Nc1ccc(-c2nc3ccccc3o2)cc1)c1ccccc1 | . | 45.7 | . | .
O=C(CCSc1ccccc1Cl)Nc1cccc([N+](=O)[O-])c1 | 8.9 | . | . | .
O=[N+]([O-])c1cc(/C=N/n2c(-c3cccnc3)n[nH]c2=S)ccc1Cl | . | . | 29 | .
COCCn1c(SCC(=O)c2ccccc2)nc2ccccc2c1=O | 9.8 | / | / | /
SMILES | RAM network inh | Yeast growth inh | Measles CPE | Yeast lifespan up
O=C(COc1ccc2ccccc2c1)NCCNC(=O)COc1ccc2ccccc2c1 | . | . | 84.5 | .
Cc1ccc(N2C(=O)CC3(CC4C=CC3C4)C2=O)cc1 (stereo not drawn) | . | . | 53 | .
Cc1cccc2cc(C#N)c(NCCNC(=O)COc3ccccc3)nc12 | 10.2 | / | / | /
COc1ccc(/C=C/c2nc(-c3ccccc3O)n[nH]2)cc1 | 8.8 | . | . | .
O=C(Oc1cccc(/C=N/Nc2nc(Nc3ccccc3)nc(N3CCOCC3)n2)c1)c1ccco1 | . | . | 19 | .
CCOC(=O)c1[nH]c(C=O)c(C(=O)OCC)c1C | . | / | / | /
COCC(=O)Nc1nnc(-c2ccc(C(C)(C)C)cc2)s1 | . | / | / | /
O=C(NCc1nc2ccccc2[nH]1)C1=C[C@H](c2ccc3c(c2)OCO3)C[C@H](OCCCCO)O1 | . | / | / | /
O=C(N/N=C\C=C\c1ccc2c(c1)OCO2)C1COc2cc3ccccc3cc2O1 (stereo not drawn) | . | . | 37.2 | .
CC(C)(C)n1nnnc1C(c1ccc(C(F)(F)F)cc1)N(Cc1ccc(F)cc1)Cc1ccco1 (stereo not drawn) | . | . | . | /
COC(=O)CN(C(=O)CSc1nnc(-c2cccc(OC)c2)o1)c1ccc(OC)cc1 | 11 | . | . | .
CCOc1ccc(S(=O)(=O)N(C)c2ccc(OCC(=O)Nc3nc(-c4cc(OC)ccc4OC)cs3)cc2)cc1 | . | . | . | .
N=C1C(=O)OCC1c1ccccc1NC(=O)c1ccccc1 (stereo not drawn) | . | . | . | .
N#Cc1cc([N+](=O)[O-])ccc1NCCN1CCOCC1 | . | / | / | /
Fc1ccc(N/N=C/c2ccncc2)c(F)c1 | . | . | . | .
